# Experimental data from different studies.
# Each line is one published result; the experiments were not run side by side.
# Target: G protein-coupled receptor kinase 3 (GRK3, Homo sapiens, UniProt P35626)
# Residues used in one study (P35626 1-688): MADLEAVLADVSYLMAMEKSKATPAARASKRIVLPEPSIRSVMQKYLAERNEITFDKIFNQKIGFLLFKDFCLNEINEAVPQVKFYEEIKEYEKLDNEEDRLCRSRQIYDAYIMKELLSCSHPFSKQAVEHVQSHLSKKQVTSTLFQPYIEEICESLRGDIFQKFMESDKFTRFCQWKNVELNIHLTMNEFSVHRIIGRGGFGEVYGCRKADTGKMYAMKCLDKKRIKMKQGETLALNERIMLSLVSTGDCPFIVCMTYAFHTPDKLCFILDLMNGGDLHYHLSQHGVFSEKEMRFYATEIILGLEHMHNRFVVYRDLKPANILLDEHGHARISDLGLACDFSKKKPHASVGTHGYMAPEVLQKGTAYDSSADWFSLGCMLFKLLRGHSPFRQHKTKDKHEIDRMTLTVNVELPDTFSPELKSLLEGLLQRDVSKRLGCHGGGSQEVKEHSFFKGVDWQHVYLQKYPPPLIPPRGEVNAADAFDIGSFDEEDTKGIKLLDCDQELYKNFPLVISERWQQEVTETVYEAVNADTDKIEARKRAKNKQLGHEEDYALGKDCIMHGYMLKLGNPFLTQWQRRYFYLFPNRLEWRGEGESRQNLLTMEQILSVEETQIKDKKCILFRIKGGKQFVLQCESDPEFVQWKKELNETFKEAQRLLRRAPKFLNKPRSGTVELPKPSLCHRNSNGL
SMILES,observed,method,tested at,remaining binding [%]
Cc1cnn2ncc(-c3ccnc(N(C)C)n3)c2c1,binding,,1 µM,67
Cc1nc(N2CC[C@@H](O)C2)ncc1-c1cc(C(F)(F)F)cc2[nH]ncc12,binding,competition with immobilised ligand,1 µM,87
c1cnn2ncc(-c3ccnc(N4CCC45COC5)n3)c2c1,binding,,1 µM,29
FC(F)(F)Oc1cccc(-c2cnc3ccc(-c4ccncc4)nn23)c1,cell-free assay,competition with immobilised ligand,5 µM,99
O=C1CCc2cc(Nc3cc(OC4CCOCC4)c([N+](=O)[O-])cc3Cl)ccc2N1,cell-free assay,competition with immobilised ligand,1 µM,100
CC1CCCN1c1nccc(-c2cnn3ncccc23)n1 (stereo not drawn),binding,,1 µM,100
C[C@@H](c1cccc(C#N)c1)n1cc(Cl)cc(C(N)=O)c1=N,cell-free assay,competition with immobilised ligand,1 µM,81
O=C(c1ccc(Nc2ncc(Cl)c(-c3cc4ccccc4s3)n2)cc1)N1CCC(N2CCCC2)CC1,binding,competition with immobilised ligand,1 µM,63
CNC(=O)[C@@H]1CC[C@@H](n2c(-c3ccc4cnccc4c3)nc3ccc(C(=O)NCc4cccc(C(N)=O)c4)cc32)C1,binding,competition with immobilised ligand,1 µM,68
C=CC(=O)N1CCC(C(=O)NCC(=O)N2CCN(c3nc(-c4cnc(N)nc4C(F)F)nc(N4CCOCC4)n3)CC2)CC1,binding,competition with immobilised ligand,1 µM,100
O=C(c1ccc(Nc2ncc(Cl)c(-c3ccc(Cl)s3)n2)cc1)N1CCC(N2CCCC2)CC1,binding,competition with immobilised ligand,1 µM,46
COc1ncc2cc3ccccc3nc2c1C#N,cell-free assay,competition with immobilised ligand,5 µM,53
C[C@@H](c1ccc(-n2cnc3c(N)ncnc32)cc1)N1CCc2nn(C)c(Cc3ccccc3)c2C1=O,binding,competition with immobilised ligand,0.1 µM,87
O=C(Nc1c[nH]nc1C(=O)NC1CCNCC1)c1cc(F)cc(F)c1,binding,competition with immobilised ligand,1 µM,82
NS(=O)(=O)c1cc(NC(=O)C2(c3ccccc3Cl)CC2)ccc1Oc1cccc(Cl)c1,cell-free assay,competition with immobilised ligand,1 µM,100
CN(C)c1ncc(F)c(-c2cnn3ncccc23)n1,binding,,1 µM,100
CN(C)C(=O)Cn1cc(-c2nc([C@@](C)(c3ccc(-c4cnc(N)nc4)cc3)C3CC3)no2)cn1,cell-free assay,competition with immobilised ligand,1 µM,86
COc1ccnn2ncc(-c3ccnc(N(C)C)n3)c12,binding,,1 µM,57
Nc1cnc(N2CCc3cc(S(=O)(=O)Nc4c(F)cc(Cl)cc4F)cc(N4CCCC4=O)c32)nc1,cell-free assay,competition with immobilised ligand,1 µM,100
C[C@@H]1CCN(c2nccc(-c3cnn4ncccc34)n2)C1,binding,,1 µM,56
O=C(NCCCN1CCOCC1)c1ccc(Nc2nccc(-c3cc4ccccc4s3)n2)cc1,binding,competition with immobilised ligand,1 µM,88
